Experiment [1] is filed under the species Homo sapiens. Description: In vitro inhibition of U-46,619-induced aggregation of unwashed human platelets. It is filed as functional. To be noted: for Kb: Homo sapiens, read-out: pA2 (converted). In outline: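 Citrated (3.2%) human venous blood spun at 200g for 10 min. Platelet-rich plasma aggregated with U46619 with or without several antagonist concentrations.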

Experiment [2] has as its target T1, Thromboxane-A synthase (Homo sapiens, UniProt P24557).
T1 sequence (P24557 whole entry): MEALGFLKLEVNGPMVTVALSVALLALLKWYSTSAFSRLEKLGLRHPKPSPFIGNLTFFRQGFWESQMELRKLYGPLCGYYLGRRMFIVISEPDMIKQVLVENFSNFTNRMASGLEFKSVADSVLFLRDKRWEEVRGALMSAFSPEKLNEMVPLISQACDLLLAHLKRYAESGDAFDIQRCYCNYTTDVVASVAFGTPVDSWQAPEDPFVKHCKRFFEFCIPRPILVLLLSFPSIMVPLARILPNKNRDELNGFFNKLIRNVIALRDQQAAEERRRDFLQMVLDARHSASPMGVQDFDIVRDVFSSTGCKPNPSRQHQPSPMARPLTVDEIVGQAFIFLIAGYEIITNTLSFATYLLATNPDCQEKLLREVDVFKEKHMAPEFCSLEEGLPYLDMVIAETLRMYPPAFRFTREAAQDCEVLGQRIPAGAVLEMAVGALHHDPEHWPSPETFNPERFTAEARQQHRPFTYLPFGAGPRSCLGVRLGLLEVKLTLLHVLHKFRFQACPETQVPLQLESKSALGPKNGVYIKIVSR
As to the kind of experiment: In vitro Inhibition of thromboxane synthase from human blood platelet microsomes. In outline: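 Human blood platelet microsomes incubated with [1-14C]arachidonic acid with or without inhibitor. Conversion to labeled thromboxane B2 quantified radiochromatographically. n = 2.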

The target of experiment [3] is T2, Prostacyclin synthase (Homo sapiens, UniProt Q16647).
T2 sequence (Q16647 whole entry): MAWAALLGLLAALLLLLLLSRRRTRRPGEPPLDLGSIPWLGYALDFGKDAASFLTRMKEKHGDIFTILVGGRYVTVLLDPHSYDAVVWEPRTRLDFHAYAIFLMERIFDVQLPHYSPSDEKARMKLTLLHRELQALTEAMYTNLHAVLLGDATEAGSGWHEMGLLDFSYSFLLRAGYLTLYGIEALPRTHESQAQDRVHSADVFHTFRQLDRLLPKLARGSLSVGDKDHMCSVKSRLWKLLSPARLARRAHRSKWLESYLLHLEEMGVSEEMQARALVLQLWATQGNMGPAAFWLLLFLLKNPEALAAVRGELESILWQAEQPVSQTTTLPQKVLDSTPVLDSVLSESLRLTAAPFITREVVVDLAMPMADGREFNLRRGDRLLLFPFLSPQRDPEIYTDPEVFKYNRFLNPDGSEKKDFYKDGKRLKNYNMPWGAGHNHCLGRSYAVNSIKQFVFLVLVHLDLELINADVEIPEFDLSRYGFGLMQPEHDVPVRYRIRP
As to the kind of experiment: In vitro inhibition of Prostaglandin I2 synthase in cultured human endothelial cells.

The test system of experiment [4] is Thromboxane-A synthase (Canis familiaris). As to the kind of experiment: Ex vivo […] (TXA2 synthase) inhibitory activity after 8 hr of oral dosing (1 mg/kg) in the dog. Particulars: Canis lupus familiaris.
Experiment [5] shares this test system. As to the kind of experiment: Ex vivo […] (TXA2 synthase) inhibitory activity after 5 hr of oral dosing (1 mg/kg) in the dog. Particulars: Canis lupus familiaris.
The test system is the same in experiment [6]. Description: Ex vivo […] (TXA2 synthase) inhibitory activity after 24 hr of oral dosing (1 mg/kg) in the dog. Particulars: Canis lupus familiaris.
The test system of experiment [7] is Rattus norvegicus. As to the kind of experiment: Ex vivo TXA2 ([…]) antagonist activity was determined for U-46,619 induced aggregation (dose ratio) after 3 hr of oral dosing (10 mg/kg) in the rat. It is filed as functional. In outline: (§1)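 Conscious rats (n = 6) dosed by oral gavage, then anesthetized and bled from the abdominal aorta at 1, 3 or 5 h. Platelet-rich plasma aggregated with U46619 before and after dosing to give a U46619 dose ratio. ">" values mark the maximum dose ratio achievable at the top U46619 concentration (1 × 10^-4 M).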

Experiment [8] has as its system Rattus norvegicus. As to the kind of experiment: Ex vivo TXA2 ([…]) antagonist activity was determined for U-46,619 induced aggregation (dose ratio) after 1 hr of oral dosing (10 mg/kg) in the rat. The format is functional. In short, it runs like this: as §1
Experiment [9] deals with Rattus norvegicus. Description: Ex vivo TXA2 ([…]) antagonist activity was determined for U-46,619 induced aggregation (dose ratio) after 5 hr of oral dosing (10 mg/kg) in the rat. The format is functional. In short, it runs like this:
as §1

Experiment [10] has as its system Rattus norvegicus. Description: Ex vivo […] (TXA2 synthase) inhibitory activity after 5 hr of oral dosing (10 mg/kg) in the rat. It is filed as functional. In outline:
(§2)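 Rats (n = 6) gavaged, anesthetized, aortic blood taken at 1, 3 or 5 h after dosing. A blood aliquot was challenged with collagen and TXB2 measured by radioimmunoassay; expressed as % inhibition of TXA2 synthase (±SEM).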

Experiment [11] concerns Rattus norvegicus. Description: Ex vivo […] (TXA2 synthase) inhibitory activity after 1 hr of oral dosing (10 mg/kg) in the rat. The format is functional. In short, it runs like this: as §2
Experiment [12] concerns Rattus norvegicus. Description: Ex vivo […] (TXA2 synthase) inhibitory activity after 3 hr of oral dosing (10 mg/kg) in the rat. It is filed as functional. In short, it runs like this: as §2

Turning to `N#Cc1ccccc1C1OCC(C/C=C\CCC(=O)O)C(c2cccnc2)O1` (stereo not given), the Kb in experiment [1] was 245 nM. Besides, the concentration for half-maximal inhibition (IC50) was 54 nM in [2] and more than 100000 nM in [3]. The inhibition in experiment [4] came out at 84%; in experiment [5] it was 91%; in experiment [6], 82.6%.

On to `CC(C)(Oc1ccccc1[N+](=O)[O-])C1OCC(C/C=C\CCC(=O)O)C(c2cccnc2)O1` (stereo not given), for which the Antagonist activity is 9 in experiment [7], more than 57 in experiment [8] and 3 in [9]. For the same compound, the Kb in experiment [1] is 11.2 nM. Moreover, the IC50 in experiment [2] was less than 10 nM; in [3], less than 1000 nM. For the same compound, the Inhibition in experiment [10] was determined as 63.2%; in experiment [11], 85.5%; in experiment [12], 75.8%.

As to `CSc1ccc(OC(C)(C)C2OCC(C/C=C\CCC(=O)O)C(c3cccnc3)O2)c([N+](=O)[O-])c1` (stereo not given), the Kb in [1] was 4.47 nM. For the same compound, the IC50 in [2] came out at 22 nM; in [3] it was 5000 nM.

As to `Cc1ccc(OC(C)(C)C2OCC(C/C=C\CCC(=O)O)C(c3cccnc3)O2)cc1` (stereo not given), the Kb in [1] is 631 nM. Also, the values for the IC50 in [2] and in experiment [3] were 360 nM and 25000 nM, respectively.

In experiment [1], `Cc1ccc(OC(C)(C)C2OCC(C/C=C\CCC(=O)O)C(c3cccnc3)O2)c(C#N)c1` (stereo in doubt; 7ac) registered a pA2 of 8.1. The IC50 was determined as 50 nM in [2] and 47000 nM in [3].

Regarding `CC(C)(Oc1ccccc1C#N)C1OCC(C/C=C\CCC(=O)O)C(c2cccnc2)O1` (stereo not given), in experiment [1], the Kb was 13.2 nM. Also, the values for the IC50 in [2] and in experiment [3] were 45 nM and 3000 nM, respectively.

In the case of `CC(C)(Oc1ccccc1O)C1OCC(C/C=C\CCC(=O)O)C(c2cccnc2)O1` (stereo not given), the Kb in [1] is 95.5 nM. Moreover, the figures for the IC50 in experiment [2] and in experiment [3] were 32 nM and more than 100000 nM, respectively.

`COc1ccc(OC(C)(C)C2OCC(C/C=C\CCC(=O)O)C(c3cccnc3)O2)c([N+](=O)[O-])c1` (stereo not given): the Kb in experiment [1] is 6.17 nM. The figures for the IC50 in experiment [2] and in [3] were 37 nM and 23000 nM, respectively.

As for `CC(C)(Oc1ccc(Br)cc1)C1OCC(C/C=C\CCC(=O)O)C(c2cccnc2)O1` (stereo in doubt; 7q), the pA2 in experiment [1] is given as 6.48. The IC50 in experiment [2] is 22 nM; in experiment [3] it was 4000 nM.

`CC(C)(Cc1ccc(F)cc1)C1OCC(C/C=C\CCC(=O)O)C(c2cccnc2)O1` (stereo not given): the Kb in experiment [1] is 89.1 nM. For the same compound, the IC50 in experiment [2] is 45 nM; in [3], 2000 nM.

Turning to `Cc1ccc(OC(C)(C)C2OCC(C/C=C\CCC(=O)O)C(c3cccnc3)O2)c([N+](=O)[O-])c1` (stereo in doubt; 7w), the pA2 in [1] was 8.34. Also, the IC50 came out at 27 nM in experiment [2] and 33000 nM in experiment [3].

As to `O=C(O)CC/C=C\CC1COC(c2ccc([N+](=O)[O-])cc2)OC1c1cccnc1` (stereo not given), the Kb in experiment [1] was 933 nM. For the same compound, the IC50 in experiment [2] amounted to 39 nM; in [3], 13000 nM.

For the compound `Cc1ccc(C#N)c(OC(C)(C)C2OCC(C/C=C\CCC(=O)O)C(c3cccnc3)O2)c1` (stereo not given), in experiment [1], the Kb was 15.8 nM. In addition, the IC50 is 50 nM in [2] and more than 100000 nM in experiment [3].

`CC(=O)c1ccc(OC(C)(C)C2OCC(C/C=C\CCC(=O)O)C(c3cccnc3)O2)c([N+](=O)[O-])c1` (stereo not given): in [1], the Kb is 1.51 nM. Besides, the results for the IC50 in experiment [2] and in experiment [3] were less than 10 nM and 4000 nM, respectively.

As to `CC(C)(Oc1ccc(F)cc1)C1OCC(C/C=C\CCC(=O)O)C(c2cccnc2)O1` (stereo not given), the Antagonist activity in experiment [7] was determined as 4; in experiment [8], 6; in experiment [9] it was 4. Further, the Kb in [1] was 120 nM. Also, the IC50 in experiment [2] is 51 nM; in [3], 2000 nM. Besides, the Inhibition in experiment [10] was 83%; in [11], 93.2%; in experiment [12], 80%.

For orientation: IC50 means the point on the concentration scale where inhibition reaches its midpoint. A high value points to weaker potency in that assay. The term inhibition denotes the share of the control response that was lost under treatment. What is called Inhibition is the change of the read-out against control, counted positive when it falls. As a reminder, the pA2 is the negative logarithm of the molar antagonist concentration that doubles the agonist concentration needed for the same response.

The values are drawn from ChEMBL document CHEMBL1128245, “Dual-acting thromboxane receptor antagonist/synthase inhibitors: synthesis and biological properties of [2-substituted-4-(3-pyridyl)-1,3-dioxan-5-yl] alkenoic acids” (J Med Chem, 1995).
